TLR9-MyD88 inh = blocks human TLR9 binding to MyD88 | Q9NR96+Q99836 | CHO BLA complementation TLR9-MyD88, CCF4 FRET ratio | inhibition, % at 4.98 µM | 0.21% of 340,000 active | AID 504734;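 active = inhibition above the mean over all tested compounds plus 3 SD, cut at about 21% in these data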;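 also: 0% = DMSO only wells and 100% = clavulanate BLA inhibitor control wells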
TLR4-MyD88 BLA = inhibitors of human TLR4-MyD88 binding. O00206+Q99836. HeLa CL3-4 TLR4/MyD88 BLA complementation, FRET ratio. inhibition, % at 8.4 µM. 0.18% of 200,000 active; in the data active = inhibition above about 25%;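 also: 0% = vehicle and 100% = reference inhibitor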
NOD2 RIPK2 PPI = NOD2-RIPK2 protein interaction inhibition | O43353 | CHO BLA complementation NOD2-RIPK2, CCF4 ratio | inhibition, % at 4.98 µM | 0.38% of 360,000 active | AID 624267; in the data active = inhibition above about 21%;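 also: 0% = vehicle only and 100% = reference blocker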
Beta2AR agonist = human beta-2 adrenergic receptor agonism by FAP | P07550 | Am2.2-beta2AR cells, FAP receptor internalization, flow cytometry | response, % (concentration not given with the values) | 0.43% of 340,000 active | AID 504454;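 active = response above a set limit, near 3 SD of response in nonfluorescent compounds, cut at about 42% in these data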
ABHD5-PLIN5 inh = inhibitors of human ABHD5-perilipin-5 interaction; Split G. princeps luciferase complementation, luminescence, 4 h; inhibition, % at 4 µM; Q00G26+Q8WTS1; AID 602281; 0.78% of 360,000 active;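 active = inhibition above the mean inhibition across every tested compound plus 3 SD, cut at about 22% in these data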;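 also: 0% = DMSO only wells and the 100% control is not disclosed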
Target sequence (Q00G26 whole entry, looked up): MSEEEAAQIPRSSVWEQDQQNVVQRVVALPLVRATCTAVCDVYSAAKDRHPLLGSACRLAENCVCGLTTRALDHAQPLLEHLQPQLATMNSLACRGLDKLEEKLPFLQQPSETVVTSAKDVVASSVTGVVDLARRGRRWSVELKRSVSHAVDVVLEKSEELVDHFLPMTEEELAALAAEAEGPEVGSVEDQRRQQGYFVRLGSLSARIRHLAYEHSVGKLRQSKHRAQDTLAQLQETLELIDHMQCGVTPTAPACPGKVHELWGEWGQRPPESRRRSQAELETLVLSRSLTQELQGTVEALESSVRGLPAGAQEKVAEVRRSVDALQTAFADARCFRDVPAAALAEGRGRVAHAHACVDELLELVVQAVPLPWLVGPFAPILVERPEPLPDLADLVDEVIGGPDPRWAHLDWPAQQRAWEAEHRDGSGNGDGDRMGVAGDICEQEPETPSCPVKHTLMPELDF
Target sequence (Q8WTS1 whole entry, looked up): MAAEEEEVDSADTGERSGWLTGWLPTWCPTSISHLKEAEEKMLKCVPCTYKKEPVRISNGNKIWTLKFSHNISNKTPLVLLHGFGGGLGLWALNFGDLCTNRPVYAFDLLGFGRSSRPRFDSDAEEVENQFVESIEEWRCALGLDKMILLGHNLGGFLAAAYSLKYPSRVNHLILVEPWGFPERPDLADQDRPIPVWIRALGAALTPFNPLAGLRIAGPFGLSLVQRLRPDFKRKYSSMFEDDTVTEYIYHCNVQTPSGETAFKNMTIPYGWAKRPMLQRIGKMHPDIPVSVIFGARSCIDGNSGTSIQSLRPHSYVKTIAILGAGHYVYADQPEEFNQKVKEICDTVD
Dynein cargo inh = blocks dynein driven cargo transport along microtubules; 3617.4 mouse cells, GR-EGFP nuclear translocation imaging; test concentration mostly 20 µM; stimulated with dexamethasone, 1 µM; stronger effect = lower value; AID 1381; z-score, hits read low; 0.47% of 220,000 active;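 active = plate z-score of nuclear minus cytoplasmic receptor signal below a set negative limit, without overly bright fluorescence or cell loss, cut at about -3.5 in these data, passing the limit was not always enough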;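 also: z-score of nuclear minus cytoplasmic ring GR-EGFP intensity difference per well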
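Schedule: 48 h induction, then 1 h compound, then 30 min agonist, 37 °C. Buffer or medium: tetracycline-free induction medium containing charcoal-stripped FBS. Reagent: 1.0 µM final dexamethasone stimulus. Evaluation: nuclear versus cytoplasmic GR-EGFP signal, averaged per well. Signal: high-content fluorescence imaging after fixation.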
TLR4 MyD88 cnf = TLR4-MyD88 interaction inhibition confirmed; shares compounds with TLR4-MyD88 BLA; HeLa CL3-4 BLA complementation, CCF4 FRET ratio; inhibition, % at 8.4 µM; 50% of 350 active;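 active = mean inhibition across three repeat runs above about 25% carried over from the earlier screen, limit read from the data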;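 also: plate controls were DMSO only for no effect and clavulanic acid blocking BLA at full dose for full effect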
BLA inh HeLa = beta-lactamase inhibition flagged in TLR4-MyD88 counter-screen; 63% of 350 active; inhibition, % at 8.4 µM; shares compounds with TLR4-MyD88 BLA; HeLa BLA reporter, CCF4 FRET ratio;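 active = mean inhibition over three repeats above about 26% taken from the earlier screen, limit read from the data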;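 also: HeLa cells stably expressing beta-lactamase reporter as counterscreen for TLR4-MyD88 inhibitors; 0% = DMSO and 100% = clavulanic acid full inhibition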
Dynein confirm = dynein cargo transport inhibition, confirmation; 69% of 1,000 active; shares compounds with Dynein cargo inh; 3617.4 GR-EGFP nuclear translocation imaging, dexamethasone-induced; AID 463116; calls only at 20 µM;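 active = inhibition of receptor movement into the nucleus at or above a set limit in both runs, with normal cell brightness and cell count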;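 also: dexamethasone at 1 µM final in well for 30 min; nuclear minus cytoplasmic GR-EGFP mean intensity difference in channel 2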
TLR9-MyD88 conf = confirmation of human TLR9-MyD88 binding inhibitors. AID 540250. 51% of 680 active. shares compounds with TLR9-MyD88 inh. CHO TLR9/MyD88 BLA complementation, CCF4 FRET ratio. inhibition, % at 4.98 µM;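 active = mean inhibition across three repeats above about 21% taken from the earlier screen, limit read from the data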;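 also: blue over green emission ratio reports constitutive TLR9 MyD88 association via BLA complementation; 0% = DMSO vehicle wells and 100% = clavulanate BLA inhibitor wells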
BLA counter = beta-lactamase reporter inhibition, counter-screen artifact | shares compounds with TLR9-MyD88 inh | CHO-BLA cells, CCF4 FRET ratio, BLA reporter | inhibition, % at 4.98 µM | 7% of 680 active;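 active = mean inhibition above a 50% cutoff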;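 also: counterscreen of TLR9-MyD88 hits on CMV-driven BLA in CHO-K1 cells; 0% = DMSO alone and 100% = clavulanate blocking BLA; higher means less blue over green ratio so more BLA blockade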
TLR9 CHO tox = CHO cell toxicity counter-screen for TLR9-MyD88 inhibitors; shares compounds with TLR9-MyD88 inh; TLR9-MyD88 CHO cells cytotoxicity, luminescence; inhibition, % at 4.98 µM; 39% of 680 active; in the data active = inhibition above about 11%
Numbers without * were called inactive. Sampled rows, rich in hits. Any-hit rate of the full collection: about 1.6%.

O=C1c2cccc3c([N+](=O)[O-])ccc(c23)C(=O)N1c1ccc(Cl)cn1 was read as TLR9-MyD88 inh 73*, TLR4-MyD88 BLA 86*, NOD2 RIPK2 PPI 85*, Beta2AR agonist 35, ABHD5-PLIN5 inh 4, Dynein cargo inh 1.1, TLR4 MyD88 cnf 87*, BLA inh HeLa 111*, TLR9-MyD88 conf 68*, BLA counter 86* and TLR9 CHO tox 94*.
CC(C)C(OC(=O)C1=Cc2ccccc2OC1)C(=O)NCC1CCCO1 (configuration not stated) was read as TLR9-MyD88 inh 0, NOD2 RIPK2 PPI -16, Beta2AR agonist 7 and ABHD5-PLIN5 inh 12.
COc1ccc(CNC(=O)c2sc(=O)n(Cc3cc(C(C)=O)ccc3OC)c2C)cc1 was read as NOD2 RIPK2 PPI -5 and ABHD5-PLIN5 inh 0.
`Cc1ccc(-n2c(Cl)c(Cl)nc(Cl)c2=O)cc1` gave TLR9-MyD88 inh 48*, TLR4-MyD88 BLA 27*, NOD2 RIPK2 PPI 84*, Beta2AR agonist 50*, ABHD5-PLIN5 inh 85*, Dynein cargo inh -4.1*, TLR4 MyD88 cnf 19, BLA inh HeLa 22, TLR9-MyD88 conf 49*, BLA counter 40 and TLR9 CHO tox 99*.
For CCc1nc2c(OCc3ccc(OC)cc3)cccn2c1N(C)C(=O)c1ccco1 the results were NOD2 RIPK2 PPI -3 and ABHD5-PLIN5 inh 3.
N#Cc1sc2nc(-c3ccccc3)cc(-c3ccco3)c2c1N was read as TLR9-MyD88 inh 22*, TLR4-MyD88 BLA 40*, NOD2 RIPK2 PPI 13, Beta2AR agonist -78, ABHD5-PLIN5 inh -19, Dynein cargo inh -1.5, TLR4 MyD88 cnf 26*, BLA inh HeLa 53*, TLR9-MyD88 conf 28*, BLA counter 25 and TLR9 CHO tox -1.
COc1ccc(N(CC(=O)N/N=C/c2ccc(-c3ccc([N+](=O)[O-])cc3)o2)S(=O)(=O)c2ccc(C)cc2)cc1Cl was read as TLR9-MyD88 inh 64*, TLR4-MyD88 BLA 71*, NOD2 RIPK2 PPI 17, Beta2AR agonist 23, ABHD5-PLIN5 inh 6, Dynein cargo inh 0.29, TLR4 MyD88 cnf 65*, BLA inh HeLa 95*, TLR9-MyD88 conf 59*, BLA counter 61* and TLR9 CHO tox 5.
For COc1ccc(C(=O)Nc2cc(C(C)=O)c(C)oc2=O)cc1 the results were TLR9-MyD88 inh -1, TLR4-MyD88 BLA -19, NOD2 RIPK2 PPI 3, Beta2AR agonist 1, ABHD5-PLIN5 inh 6 and Dynein cargo inh 0.29.
COCCNc1cnn(-c2ccccc2)c(=O)c1Cl was read as TLR9-MyD88 inh -5, NOD2 RIPK2 PPI 1, Beta2AR agonist 4 and ABHD5-PLIN5 inh 4.
`COc1cccc(/C=C2\C(=O)N(c3cccc(C)c3)C(=O)c3ccccc32)c1` gave TLR9-MyD88 inh 24*, TLR4-MyD88 BLA 29*, NOD2 RIPK2 PPI -12, Beta2AR agonist 9, ABHD5-PLIN5 inh 1, Dynein cargo inh -1.4, TLR4 MyD88 cnf 41*, BLA inh HeLa 38*, TLR9-MyD88 conf 46*, BLA counter 47 and TLR9 CHO tox 4.
CCCSc1nnc(NC(=O)c2sc3nc(-c4cccs4)ccc3c2N)s1 was read as TLR9-MyD88 inh 21*, TLR4-MyD88 BLA 30*, NOD2 RIPK2 PPI -3, Beta2AR agonist -51, ABHD5-PLIN5 inh -6, Dynein cargo inh -0.0036, TLR4 MyD88 cnf 7, BLA inh HeLa 31*, TLR9-MyD88 conf 23*, BLA counter 22 and TLR9 CHO tox 0.
`COc1ccccc1NS(=O)(=O)c1cc([N+](=O)[O-])ccc1N/N=C/c1c[nH]c2ccccc12` gave TLR9-MyD88 inh 49*, TLR4-MyD88 BLA 39*, NOD2 RIPK2 PPI 4, Beta2AR agonist -249, ABHD5-PLIN5 inh 10, Dynein cargo inh -4.1, TLR4 MyD88 cnf 27*, BLA inh HeLa 56*, Dynein confirm inactive, TLR9-MyD88 conf 45*, BLA counter 44 and TLR9 CHO tox 3.
O=C(C1=NN(c2ccccc2)C2C(=O)N(c3cccc(Cl)c3)C(=O)C12)c1ccccc1 (configuration not stated) was read as TLR9-MyD88 inh 28*, TLR4-MyD88 BLA 46*, NOD2 RIPK2 PPI 35*, Beta2AR agonist 6, ABHD5-PLIN5 inh -4, Dynein cargo inh 0.24, TLR4 MyD88 cnf 27*, BLA inh HeLa 45*, TLR9-MyD88 conf 25*, BLA counter 28 and TLR9 CHO tox 3.
`CCCN(CC(=O)Nc1ccccc1OC)C(=O)C1=COCCO1` gave TLR9-MyD88 inh -5, NOD2 RIPK2 PPI -4, Beta2AR agonist 1 and ABHD5-PLIN5 inh -1.
CCc1cc2c(=O)c(-c3nc4ccccc4n3C)c(COCC(=O)O)oc2cc1OC(=O)C(C)(C)C was read as TLR9-MyD88 inh 49*, TLR4-MyD88 BLA 43*, NOD2 RIPK2 PPI 1, Beta2AR agonist 12, ABHD5-PLIN5 inh 8, Dynein cargo inh 0.56, TLR4 MyD88 cnf -6, BLA inh HeLa 13, TLR9-MyD88 conf 2, BLA counter 0 and TLR9 CHO tox 3.
For Oc1ccc(C[C@H]2CN([C@@H](Cc3ccccc3)CN3CCCC3CN3C(=S)NC[C@@H]3Cc3ccccc3)C(=S)N2CC2CCCCC2)cc1 (some centres not stated) the results were NOD2 RIPK2 PPI -2 and ABHD5-PLIN5 inh -5.
O=[N+]([O-])c1cc(S(=O)(=O)N2CCCC2)ccc1O was read as TLR9-MyD88 inh 6, TLR4-MyD88 BLA -12, NOD2 RIPK2 PPI -15, Beta2AR agonist -3, ABHD5-PLIN5 inh 1 and Dynein cargo inh -0.51.
